In ChEMBL document CHEMBL3576819, “Design, synthesis, biological evaluation and molecular docking studies of phenylpropanoid derivatives as potent anti-hepatitis B virus agents” (Eur J Med Chem, 2015):

Tests used:
[1] = Cytotoxicity against human HepG2.2.15 cells assessed as cell death after 9 days by MTT assay; assay type: cell-based, HepG2 2.2.15
Procedure, shortened: (§1)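 HepG2.2.15 cells (MEM, 10% FBS, 380 µg/ml G418, 37 °C, 5% CO2) seeded at 1×10^5 cells/ml, cultured 24 h, then exposed to various drug concentrations; drug-containing medium renewed every 3 d. OD read at 450 nm after 9 days; percent cell death calculated; CC50 = concentration killing 50% of cells. Means of at least two experiments.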

[2] = system: Hepatitis B virus; experiment: Antiviral activity against Hepatitis B virus infected in human HepG2.2.15 cells assessed as inhibition of HBsAg secretion by ELISA; assay type: functional, organism-based; conditions: HepG2 2.2.15
Procedure, shortened: (§2)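 HepG2.2.15 cells (MEM, 10% FBS, 380 µg/ml G418) seeded at 1×10^5 cells/ml, held 24 h at 37 °C, then treated with various drug concentrations; medium with drug renewed every 3 d for up to 9 d. Culture medium sampled on days 3, 6 and 9, stored at -20 °C, and assayed for secreted antigen. Lamivudine as positive control; IC50 = 50% inhibition of secretion; means of at least two experiments.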

[3] = system: Hepatitis B virus; experiment: Antiviral activity against Hepatitis B virus infected in human HepG2.2.15 cells assessed as inhibition of HBeAg secretion by ELISA; assay type: functional, organism-based; conditions: HepG2 2.2.15; procedure, shortened: as §2
[4] = Selectivity index, ratio of CC50 for human HepG2.2.15 cells to IC50 for Hepatitis B virus infected in human HepG2.2.15 cells assessed as inhibition of HBsAg secretion; assay type: functional
Procedure, shortened: (§3)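 Selectivity index computed as CC50/IC50, with CC50 from cell death of HepG2.2.15 cells after 9 days of treatment (OD 450 nm) and IC50 from 50% inhibition of HBeAg or HBsAg secretion in the same cells; medium with drug renewed every 3 d.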

[5] = Selectivity index, ratio of CC50 for human HepG2.2.15 cells to IC50 for Hepatitis B virus infected in human HepG2.2.15 cells assessed as inhibition of HBeAg secretion; assay type: functional; procedure, shortened: as §3
[6] = system: Hepatitis B virus; experiment: Antiviral activity against Hepatitis B virus infected in human HepG2.2.15 cells assessed as cell survival at 75 uM after 9 days (reference value: 100%); assay type: functional; conditions: HepG2 2.2.15, 216 h; procedure, shortened: as §1
[7] = system: Hepatitis B virus; experiment: Antiviral activity against Hepatitis B virus infected in human HepG2.2.15 cells assessed as inhibition of HBsAg secretion at 75 uM after 3 days by ELISA; assay type: functional; conditions: HepG2 2.2.15, 72 h; procedure, shortened: as §2
[8] = system: Hepatitis B virus; experiment: Antiviral activity against Hepatitis B virus infected in human HepG2.2.15 cells assessed as inhibition of HBeAg secretion at 150 uM after 9 days by ELISA; assay type: functional; conditions: HepG2 2.2.15, 216 h; procedure, shortened: as §2
[9] = system: Hepatitis B virus; experiment: Antiviral activity against Hepatitis B virus infected in human HepG2.2.15 cells assessed as inhibition of HBsAg secretion at 150 uM after 6 days by ELISA; assay type: functional; conditions: HepG2 2.2.15, 144 h; procedure, shortened: as §2
[10] = system: Hepatitis B virus; experiment: Antiviral activity against Hepatitis B virus infected in human HepG2.2.15 cells assessed as inhibition of HBeAg secretion at 75 uM after 9 days by ELISA; assay type: functional; conditions: HepG2 2.2.15, 216 h; procedure, shortened: as §2
[11] = system: Hepatitis B virus; experiment: Antiviral activity against Hepatitis B virus infected in human HepG2.2.15 cells assessed as inhibition of HBsAg secretion at 75 uM after 6 days by ELISA; assay type: functional; conditions: HepG2 2.2.15, 144 h; procedure, shortened: as §2
[12] = system: Hepatitis B virus; experiment: Antiviral activity against Hepatitis B virus infected in human HepG2.2.15 cells assessed as cell survival at 37.5 uM after 9 days (reference value: 100%); assay type: functional; conditions: HepG2 2.2.15, 216 h; procedure, shortened: as §1
[13] = system: Hepatitis B virus; experiment: Antiviral activity against Hepatitis B virus infected in human HepG2.2.15 cells assessed as inhibition of HBeAg secretion at 300 uM after 3 days by ELISA; assay type: functional; conditions: HepG2 2.2.15, 72 h; procedure, shortened: as §2
[14] = system: Hepatitis B virus; experiment: Antiviral activity against Hepatitis B virus infected in human HepG2.2.15 cells assessed as inhibition of HBsAg secretion at 75 uM after 9 days by ELISA; assay type: functional; conditions: HepG2 2.2.15, 216 h; procedure, shortened: as §2
[15] = system: Hepatitis B virus; experiment: Antiviral activity against Hepatitis B virus infected in human HepG2.2.15 cells assessed as inhibition of HBeAg secretion at 150 uM after 3 days by ELISA; assay type: functional; conditions: HepG2 2.2.15, 72 h; procedure, shortened: as §2
[16] = system: Hepatitis B virus; experiment: Antiviral activity against Hepatitis B virus infected in human HepG2.2.15 cells assessed as inhibition of HBeAg secretion at 150 uM after 6 days by ELISA; assay type: functional; conditions: HepG2 2.2.15, 144 h; procedure, shortened: as §2
[17] = system: Hepatitis B virus; experiment: Antiviral activity against Hepatitis B virus infected in human HepG2.2.15 cells assessed as inhibition of HBsAg secretion at 150 uM after 3 days by ELISA; assay type: functional; conditions: HepG2 2.2.15, 72 h; procedure, shortened: as §2
[18] = system: Hepatitis B virus; experiment: Antiviral activity against Hepatitis B virus infected in human HepG2.2.15 cells assessed as inhibition of HBeAg secretion at 75 uM after 6 days by ELISA; assay type: functional; conditions: HepG2 2.2.15, 144 h; procedure, shortened: as §2
[19] = system: Hepatitis B virus; experiment: Antiviral activity against Hepatitis B virus infected in human HepG2.2.15 cells assessed as cell survival at 300 uM after 9 days (reference value: 100%); assay type: functional; conditions: HepG2 2.2.15, 216 h; procedure, shortened: as §1
[20] = system: Hepatitis B virus; experiment: Antiviral activity against Hepatitis B virus infected in human HepG2.2.15 cells assessed as inhibition of HBeAg secretion at 37.5 uM after 6 days by ELISA; assay type: functional; conditions: HepG2 2.2.15, 144 h; procedure, shortened: as §2
[21] = system: Hepatitis B virus; experiment: Antiviral activity against Hepatitis B virus infected in human HepG2.2.15 cells assessed as inhibition of HBeAg secretion at 37.5 uM after 3 days by ELISA; assay type: functional; conditions: HepG2 2.2.15, 72 h; procedure, shortened: as §2
[22] = system: Hepatitis B virus; experiment: Antiviral activity against Hepatitis B virus infected in human HepG2.2.15 cells assessed as inhibition of HBeAg secretion at 37.5 uM after 9 days by ELISA; assay type: functional; conditions: HepG2 2.2.15, 216 h; procedure, shortened: as §2
[23] = system: Hepatitis B virus; experiment: Antiviral activity against Hepatitis B virus infected in human HepG2.2.15 cells assessed as inhibition of HBsAg secretion at 300 uM after 3 days by ELISA; assay type: functional; conditions: HepG2 2.2.15, 72 h; procedure, shortened: as §2
[24] = system: Hepatitis B virus; experiment: Antiviral activity against Hepatitis B virus infected in human HepG2.2.15 cells assessed as inhibition of HBeAg secretion at 300 uM after 6 days by ELISA; assay type: functional; conditions: HepG2 2.2.15, 144 h; procedure, shortened: as §2
[25] = system: Hepatitis B virus; experiment: Antiviral activity against Hepatitis B virus infected in human HepG2.2.15 cells assessed as inhibition of HBsAg secretion at 37.5 uM after 9 days by ELISA; assay type: functional; conditions: HepG2 2.2.15, 216 h; procedure, shortened: as §2
[26] = system: Hepatitis B virus; experiment: Antiviral activity against Hepatitis B virus infected in human HepG2.2.15 cells assessed as inhibition of HBsAg secretion at 150 uM after 9 days by ELISA; assay type: functional; conditions: HepG2 2.2.15, 216 h; procedure, shortened: as §2
[27] = system: Hepatitis B virus; experiment: Antiviral activity against Hepatitis B virus infected in human HepG2.2.15 cells assessed as inhibition of HBeAg secretion at 300 uM after 9 days by ELISA; assay type: functional; conditions: HepG2 2.2.15, 216 h; procedure, shortened: as §2
[28] = system: Hepatitis B virus; experiment: Antiviral activity against Hepatitis B virus infected in human HepG2.2.15 cells assessed as inhibition of HBsAg secretion at 300 uM after 6 days by ELISA; assay type: functional; conditions: HepG2 2.2.15, 144 h; procedure, shortened: as §2
[29] = system: Hepatitis B virus; experiment: Antiviral activity against Hepatitis B virus infected in human HepG2.2.15 cells assessed as inhibition of HBeAg secretion at 75 uM after 3 days by ELISA; assay type: functional; conditions: HepG2 2.2.15, 72 h; procedure, shortened: as §2
[30] = system: Hepatitis B virus; experiment: Antiviral activity against Hepatitis B virus infected in human HepG2.2.15 cells assessed as inhibition of HBsAg secretion at 37.5 uM after 6 days by ELISA; assay type: functional; conditions: HepG2 2.2.15, 144 h; procedure, shortened: as §2
[31] = system: Hepatitis B virus; experiment: Antiviral activity against Hepatitis B virus infected in human HepG2.2.15 cells assessed as inhibition of HBsAg secretion at 300 uM after 9 days by ELISA; assay type: functional; conditions: HepG2 2.2.15, 216 h; procedure, shortened: as §2
[32] = system: Hepatitis B virus; experiment: Antiviral activity against Hepatitis B virus infected in human HepG2.2.15 cells assessed as cell survival at 150 uM after 9 days (reference value: 100%); assay type: functional; conditions: HepG2 2.2.15, 216 h; procedure, shortened: as §1

SMILES: COc1cc(C=O)cc2c1OCO2
- CC50 at 216 h [1]: 1080 µM

SMILES: COc1cc(/C=C/C(=O)O)cc2c1OCO2
- CC50 at 216 h [1]: 667 µM
- IC50 [2]: 411 µM
- IC50 [3]: 477 µM
- Ratio CC50/IC50 [4]: 1.62
- Ratio CC50/IC50 [5]: 1.4

SMILES: O/N=C/c1ccco1
- CC50 at 216 h [1]: 475 µM
- IC50 [2]: 480 µM
- IC50 [3]: 519 µM
- Ratio CC50/IC50 [4]: 1.01
- Ratio CC50/IC50 [5]: 0.91

SMILES: COc1ccc(/C=C/C(=O)O/N=C/c2ccccn2)cc1OC
- viability at 75 µM [6]: 104%
- inhibition at 75 µM [7]: 2.54%
- inhibition at 150 µM [8]: 48.4%
- CC50 at 216 h [1]: 545 µM
- inhibition at 150 µM [9]: 26.8%
- inhibition at 75 µM [10]: 40.3%
- inhibition at 75 µM [11]: 19.5%
- IC50 [2]: 152 µM
- viability at 37.5 µM [12]: 107%
- inhibition at 300 µM [13]: 50.4%
- inhibition at 75 µM [14]: 36.7%
- inhibition at 150 µM [15]: 36.7%
- inhibition at 150 µM [16]: 47.4%
- inhibition at 150 µM [17]: 10.8%
- inhibition at 75 µM [18]: 32.9%
- viability at 300 µM [19]: 99.5%
- inhibition at 37.5 µM [20]: 24.7%
- inhibition at 37.5 µM [21]: 19.3%
- inhibition at 37.5 µM [22]: 27%
- inhibition at 300 µM [23]: 13.3%
- inhibition at 300 µM [24]: 56.9%
- IC50 [3]: 162 µM
- inhibition at 37.5 µM [25]: 19.8%
- inhibition at 150 µM [26]: 54.5%
- Ratio CC50/IC50 [4]: 3.59
- inhibition at 300 µM [27]: 59.2%
- Ratio CC50/IC50 [5]: 3.37
- inhibition at 300 µM [28]: 32.8%
- inhibition at 75 µM [29]: 27.7%
- inhibition at 37.5 µM [30]: 11.2%
- inhibition at 300 µM [31]: 61.3%
- viability at 150 µM [32]: 102%
